According to ChEMBL document CHEMBL1687776, “Origin and molecular evolution of the determinant of methicillin resistance in staphylococci” (2010):
≈ marks a conversion by molar mass, not a printed value.

tested on: Staphylococcus vitulinus; experiment: Antibacterial activity against methicillin-resistant mecA-positive Staphylococcus vitulinus SVMP06 by agar dilution method; format: functional; details: Mammaliicoccus vitulinus
In short: (§1)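 MIC by agar dilution on Mueller-Hinton agar per CLSI guidance; resistance judged against CLSI breakpoints. Strains were animal or food isolates (type strains for S. sciuri subspecies), typed by hsp60 and/or sodA sequencing; mecA homologue carriage checked by PCR with degenerate primers. Agents tested: oxacillin, ampicillin, ceftizoxime, ceftriaxone, cefoxitin.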

SMILES	MIC [mg/L]
CO[C@@]1(NC(=O)Cc2cccs2)C(=O)N2C(C(=O)O)=C(COC(N)=O)CS[C@@H]21 [CEFOXITIN]	1 (≈ 2.34 µM)

tested on: Staphylococcus fleurettii; experiment: Antibacterial activity against methicillin-resistant mecA-positive Staphylococcus fleurettii SFMP07 by agar dilution method; format: functional; details: Mammaliicoccus fleurettii; in short: as §1

SMILES	MIC [mg/L]
CO[C@@]1(NC(=O)Cc2cccs2)C(=O)N2C(C(=O)O)=C(COC(N)=O)CS[C@@H]21 [CEFOXITIN]	1 (≈ 2.34 µM)

tested on: Staphylococcus fleurettii; experiment: Antibacterial activity against methicillin-resistant mecA-positive Staphylococcus fleurettii SFMP02 by agar dilution method; format: functional; details: Mammaliicoccus fleurettii; in short: as §1

SMILES	MIC [mg/L]
CO[C@@]1(NC(=O)Cc2cccs2)C(=O)N2C(C(=O)O)=C(COC(N)=O)CS[C@@H]21 [CEFOXITIN]	1 (≈ 2.34 µM)

tested on: Staphylococcus vitulinus; experiment: Antibacterial activity against mecA-negative Staphylococcus vitulinus SVMN08 by agar dilution method; format: functional; details: Mammaliicoccus vitulinus
In short: (§2)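 MIC by agar dilution on Mueller-Hinton agar following CLSI guidelines. Resistance was assigned using CLSI breakpoints. Agents tested were oxacillin, ampicillin, ceftizoxime, ceftriaxone and cefoxitin. Strains were from animal or food sources and identified by hsp60 and/or sodA sequencing. mecA absence was assessed by PCR with degenerate primers for mecA and its homologues.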

SMILES	MIC [mg/L]
CO[C@@]1(NC(=O)Cc2cccs2)C(=O)N2C(C(=O)O)=C(COC(N)=O)CS[C@@H]21 [CEFOXITIN]	0.25 (≈ 0.585 µM)

tested on: Staphylococcus fleurettii; experiment: Antibacterial activity against methicillin-resistant mecA-positive Staphylococcus fleurettii SFMP05 by agar dilution method; format: functional; details: Mammaliicoccus fleurettii; in short: as §1

SMILES	MIC [mg/L]
CO[C@@]1(NC(=O)Cc2cccs2)C(=O)N2C(C(=O)O)=C(COC(N)=O)CS[C@@H]21 [CEFOXITIN]	1 (≈ 2.34 µM)

tested on: Staphylococcus vitulinus; experiment: Antibacterial activity against methicillin-resistant mecA-positive Staphylococcus vitulinus SVMP02 by agar dilution method; format: functional; details: Mammaliicoccus vitulinus; in short: as §1

SMILES	MIC [mg/L]
CO[C@@]1(NC(=O)Cc2cccs2)C(=O)N2C(C(=O)O)=C(COC(N)=O)CS[C@@H]21 [CEFOXITIN]	1 (≈ 2.34 µM)

tested on: Staphylococcus fleurettii; experiment: Antibacterial activity against mecA-negative Staphylococcus fleurettii SFMN01 by agar dilution method; format: functional; details: Mammaliicoccus fleurettii; in short: as §2

SMILES	MIC [mg/L]
CO[C@@]1(NC(=O)Cc2cccs2)C(=O)N2C(C(=O)O)=C(COC(N)=O)CS[C@@H]21 [CEFOXITIN]	2 (≈ 4.68 µM)

tested on: not listed separately; experiment: Antibacterial activity against methicillin-resistant mecA-positive Staphylococcus sciuri subsp. sciuri ATCC 29062T by agar dilution method; format: functional; details: Mammaliicoccus sciuri; in short: as §1

SMILES	MIC [mg/L]
CO[C@@]1(NC(=O)Cc2cccs2)C(=O)N2C(C(=O)O)=C(COC(N)=O)CS[C@@H]21 [CEFOXITIN]	2 (≈ 4.68 µM)

tested on: Staphylococcus vitulinus; experiment: Antibacterial activity against mecA-negative Staphylococcus vitulinus SVMN04 by agar dilution method; format: functional; details: Mammaliicoccus vitulinus; in short: as §1

SMILES	MIC [mg/L]
CO[C@@]1(NC(=O)Cc2cccs2)C(=O)N2C(C(=O)O)=C(COC(N)=O)CS[C@@H]21 [CEFOXITIN]	1 (≈ 2.34 µM)

tested on: Staphylococcus vitulinus; experiment: Antibacterial activity against mecA-negative Staphylococcus vitulinus SVMN12 by agar dilution method; format: functional; details: Mammaliicoccus vitulinus; in short: as §1

SMILES	MIC [mg/L]
CO[C@@]1(NC(=O)Cc2cccs2)C(=O)N2C(C(=O)O)=C(COC(N)=O)CS[C@@H]21 [CEFOXITIN]	1 (≈ 2.34 µM)

tested on: Staphylococcus vitulinus; experiment: Antibacterial activity against mecA-negative Staphylococcus vitulinus SVMN09 by agar dilution method; format: functional; details: Mammaliicoccus vitulinus; in short: as §1

SMILES	MIC [mg/L]
CO[C@@]1(NC(=O)Cc2cccs2)C(=O)N2C(C(=O)O)=C(COC(N)=O)CS[C@@H]21 [CEFOXITIN]	1 (≈ 2.34 µM)

tested on: Staphylococcus fleurettii; experiment: Antibacterial activity against methicillin-resistant mecA-positive Staphylococcus fleurettii SFMP08 by agar dilution method; format: functional; details: Mammaliicoccus fleurettii; in short: as §1

SMILES	MIC [mg/L]
CO[C@@]1(NC(=O)Cc2cccs2)C(=O)N2C(C(=O)O)=C(COC(N)=O)CS[C@@H]21 [CEFOXITIN]	2 (≈ 4.68 µM)

tested on: Staphylococcus vitulinus; experiment: Antibacterial activity against mecA-negative Staphylococcus vitulinus SVMN06 by agar dilution method; format: functional; details: Mammaliicoccus vitulinus; in short: as §1

SMILES	MIC [mg/L]
CO[C@@]1(NC(=O)Cc2cccs2)C(=O)N2C(C(=O)O)=C(COC(N)=O)CS[C@@H]21 [CEFOXITIN]	2 (≈ 4.68 µM)

tested on: Staphylococcus fleurettii; experiment: Antibacterial activity against methicillin-resistant mecA-positive Staphylococcus fleurettii SFMP06 by agar dilution method; format: functional; details: Mammaliicoccus fleurettii; in short: as §1

SMILES	MIC [mg/L]
CO[C@@]1(NC(=O)Cc2cccs2)C(=O)N2C(C(=O)O)=C(COC(N)=O)CS[C@@H]21 [CEFOXITIN]	2 (≈ 4.68 µM)

tested on: Staphylococcus vitulinus; experiment: Antibacterial activity against mecA-negative Staphylococcus vitulinus SVMN11 by agar dilution method; format: functional; details: Mammaliicoccus vitulinus; in short: as §1

SMILES	MIC [mg/L]
CO[C@@]1(NC(=O)Cc2cccs2)C(=O)N2C(C(=O)O)=C(COC(N)=O)CS[C@@H]21 [CEFOXITIN]	1 (≈ 2.34 µM)

tested on: Staphylococcus fleurettii; experiment: Antibacterial activity against methicillin-resistant mecA-positive Staphylococcus fleurettii SFMP01(CCUG 43834T) by agar dilution method; format: functional; details: Mammaliicoccus fleurettii; in short: as §1

SMILES	MIC [mg/L]
CO[C@@]1(NC(=O)Cc2cccs2)C(=O)N2C(C(=O)O)=C(COC(N)=O)CS[C@@H]21 [CEFOXITIN]	2 (≈ 4.68 µM)

tested on: not listed separately; experiment: Antibacterial activity against methicillin-resistant mecA-positive Staphylococcus sciuri subsp. rodentium ATCC 700061T by agar dilution method; format: functional; details: Mammaliicoccus sciuri; in short: as §1

SMILES	MIC [mg/L]
CO[C@@]1(NC(=O)Cc2cccs2)C(=O)N2C(C(=O)O)=C(COC(N)=O)CS[C@@H]21 [CEFOXITIN]	2 (≈ 4.68 µM)

tested on: Staphylococcus vitulinus; experiment: Antibacterial activity against mecA-negative Staphylococcus vitulinus SVMN03 by agar dilution method; format: functional; details: Mammaliicoccus vitulinus; in short: as §2

SMILES	MIC [mg/L]
CO[C@@]1(NC(=O)Cc2cccs2)C(=O)N2C(C(=O)O)=C(COC(N)=O)CS[C@@H]21 [CEFOXITIN]	0.5 (≈ 1.17 µM)

tested on: Staphylococcus vitulinus; experiment: Antibacterial activity against methicillin-resistant mecA-positive Staphylococcus vitulinus SVMP04 by agar dilution method; format: functional; details: Mammaliicoccus vitulinus; in short: as §1

SMILES	MIC [mg/L]
CO[C@@]1(NC(=O)Cc2cccs2)C(=O)N2C(C(=O)O)=C(COC(N)=O)CS[C@@H]21 [CEFOXITIN]	1 (≈ 2.34 µM)

tested on: Staphylococcus vitulinus; experiment: Antibacterial activity against mecA-negative Staphylococcus vitulinus SVMN01 (ATCC 51145T) by agar dilution method; format: functional; details: Mammaliicoccus vitulinus; in short: as §2

SMILES	MIC [mg/L]
CO[C@@]1(NC(=O)Cc2cccs2)C(=O)N2C(C(=O)O)=C(COC(N)=O)CS[C@@H]21 [CEFOXITIN]	2 (≈ 4.68 µM)

tested on: Mammaliicoccus lentus; experiment: Antibacterial activity against mecA-negative Staphylococcus lentus ATCC 29070T by agar dilution method; format: functional; details: not given; in short: as §2

SMILES	MIC [mg/L]
CO[C@@]1(NC(=O)Cc2cccs2)C(=O)N2C(C(=O)O)=C(COC(N)=O)CS[C@@H]21 [CEFOXITIN]	2 (≈ 4.68 µM)

tested on: Staphylococcus vitulinus; experiment: Antibacterial activity against mecA-negative Staphylococcus vitulinus SVMN10 by agar dilution method; format: functional; details: Mammaliicoccus vitulinus; in short: as §2

SMILES	MIC [mg/L]
CO[C@@]1(NC(=O)Cc2cccs2)C(=O)N2C(C(=O)O)=C(COC(N)=O)CS[C@@H]21 [CEFOXITIN]	0.5 (≈ 1.17 µM)

tested on: Staphylococcus fleurettii; experiment: Antibacterial activity against methicillin-resistant mecA-positive Staphylococcus fleurettii SFMP03 by agar dilution method; format: functional; details: Mammaliicoccus fleurettii; in short: as §1

SMILES	MIC [mg/L]
CO[C@@]1(NC(=O)Cc2cccs2)C(=O)N2C(C(=O)O)=C(COC(N)=O)CS[C@@H]21 [CEFOXITIN]	8 (≈ 18.7 µM)

tested on: Staphylococcus fleurettii; experiment: Antibacterial activity against mecA-negative Staphylococcus fleurettii SFMN02 by agar dilution method; format: functional; details: Mammaliicoccus fleurettii; in short: as §2

SMILES	MIC [mg/L]
CO[C@@]1(NC(=O)Cc2cccs2)C(=O)N2C(C(=O)O)=C(COC(N)=O)CS[C@@H]21 [CEFOXITIN]	2 (≈ 4.68 µM)

tested on: Staphylococcus vitulinus; experiment: Antibacterial activity against methicillin-resistant mecA-positive Staphylococcus vitulinus SVMP05 by agar dilution method; format: functional; details: Mammaliicoccus vitulinus; in short: as §1

SMILES	MIC [mg/L]
CO[C@@]1(NC(=O)Cc2cccs2)C(=O)N2C(C(=O)O)=C(COC(N)=O)CS[C@@H]21 [CEFOXITIN]	1 (≈ 2.34 µM)

tested on: Staphylococcus vitulinus; experiment: Antibacterial activity against mecA-negative Staphylococcus vitulinus SVMN02 by agar dilution method; format: functional; details: Mammaliicoccus vitulinus; in short: as §1

SMILES	MIC [mg/L]
CO[C@@]1(NC(=O)Cc2cccs2)C(=O)N2C(C(=O)O)=C(COC(N)=O)CS[C@@H]21 [CEFOXITIN]	1 (≈ 2.34 µM)

tested on: Staphylococcus vitulinus; experiment: Antibacterial activity against mecA-negative Staphylococcus vitulinus SVMN13 by agar dilution method; format: functional; details: Mammaliicoccus vitulinus; in short: as §2

SMILES	MIC [mg/L]
CO[C@@]1(NC(=O)Cc2cccs2)C(=O)N2C(C(=O)O)=C(COC(N)=O)CS[C@@H]21 [CEFOXITIN]	1 (≈ 2.34 µM)

tested on: Staphylococcus vitulinus; experiment: Antibacterial activity against methicillin-resistant mecA-positive Staphylococcus vitulinus SVMP03 by agar dilution method; format: functional; details: Mammaliicoccus vitulinus; in short: as §1

SMILES	MIC [mg/L]
CO[C@@]1(NC(=O)Cc2cccs2)C(=O)N2C(C(=O)O)=C(COC(N)=O)CS[C@@H]21 [CEFOXITIN]	2 (≈ 4.68 µM)

tested on: Staphylococcus vitulinus; experiment: Antibacterial activity against mecA-negative Staphylococcus vitulinus SVMN07 by agar dilution method; format: functional; details: Mammaliicoccus vitulinus; in short: as §1

SMILES	MIC [mg/L]
CO[C@@]1(NC(=O)Cc2cccs2)C(=O)N2C(C(=O)O)=C(COC(N)=O)CS[C@@H]21 [CEFOXITIN]	2 (≈ 4.68 µM)

tested on: Staphylococcus vitulinus; experiment: Antibacterial activity against mecA-negative Staphylococcus vitulinus SVMN05 by agar dilution method; format: functional; details: Mammaliicoccus vitulinus; in short: as §1

SMILES	MIC [mg/L]
CO[C@@]1(NC(=O)Cc2cccs2)C(=O)N2C(C(=O)O)=C(COC(N)=O)CS[C@@H]21 [CEFOXITIN]	1 (≈ 2.34 µM)

tested on: Staphylococcus vitulinus; experiment: Antibacterial activity against mecA-negative Staphylococcus vitulinus SVMN14 by agar dilution method; format: functional; details: Mammaliicoccus vitulinus; in short: as §1

SMILES	MIC [mg/L]
CO[C@@]1(NC(=O)Cc2cccs2)C(=O)N2C(C(=O)O)=C(COC(N)=O)CS[C@@H]21 [CEFOXITIN]	0.5 (≈ 1.17 µM)

tested on: Staphylococcus fleurettii; experiment: Antibacterial activity against methicillin-resistant mecA-positive Staphylococcus fleurettii SFMP04 by agar dilution method; format: functional; details: Mammaliicoccus fleurettii; in short: as §1

SMILES	MIC [mg/L]
CO[C@@]1(NC(=O)Cc2cccs2)C(=O)N2C(C(=O)O)=C(COC(N)=O)CS[C@@H]21 [CEFOXITIN]	4 (≈ 9.36 µM)

tested on: Staphylococcus vitulinus; experiment: Antibacterial activity against methicillin-resistant mecA-positive Staphylococcus vitulinus SVMP01 by agar dilution method; format: functional; details: Mammaliicoccus vitulinus; in short: as §1

SMILES	MIC [mg/L]
CO[C@@]1(NC(=O)Cc2cccs2)C(=O)N2C(C(=O)O)=C(COC(N)=O)CS[C@@H]21 [CEFOXITIN]	2 (≈ 4.68 µM)

tested on: not listed separately; experiment: Antibacterial activity against mecA-positive Staphylococcus sciuri subsp. carnaticus ATCC 700058T by agar dilution method; details: Mammaliicoccus sciuri

SMILES	MIC [mg/L]
CO[C@@]1(NC(=O)Cc2cccs2)C(=O)N2C(C(=O)O)=C(COC(N)=O)CS[C@@H]21 [CEFOXITIN]	2 (≈ 4.68 µM)
